Measurements taken from ChEMBL document CHEMBL4145497, “Discovery of 2-aminothiazolyl berberine derivatives as effectively antibacterial agents toward clinically drug-resistant Gram-negative Acinetobacter baumanii” (Eur J Med Chem, 2018).
Values after ≈ are worked out from the molar mass of the structure shown.

Key:
[1] = test system: Klebsiella pneumoniae; assay: Antibacterial activity against drug-resistant Klebsiella pneumoniae after 18 to 24 hrs by CLSI two fold serial dilution method; format: functional
[2] = test system: Pseudomonas aeruginosa; assay: Antibacterial activity against Pseudomonas aeruginosa ATCC 27853 after 18 to 24 hrs by CLSI two fold serial dilution method; format: functional
[3] = test system: Pseudomonas aeruginosa; assay: Antibacterial activity against drug-resistant Pseudomonas aeruginosa after 18 to 24 hrs by CLSI two fold serial dilution method; format: functional
[4] = test system: Acinetobacter baumannii; assay: Antibacterial activity against drug-resistant Acinetobacter baumannii after 18 to 24 hrs by CLSI two fold serial dilution method; format: functional
[5] = Aqueous solubility of the compound in phosphate buffer at pH 7.4 after 3 hrs by UV detection assay; format: physicochemical
How it was run: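 Water solubility measured at physiological pH, with berberine as the control.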

[6] = test system: Staphylococcus aureus; assay: Antibacterial activity against Staphylococcus aureus ATCC 25923 after 18 to 24 hrs by CLSI two fold serial dilution method; format: functional
[7] = test system: Micrococcus luteus; assay: Antibacterial activity against Micrococcus luteus ATCC 4698 after 18 to 24 hrs by CLSI two fold serial dilution method; format: functional
[8] = test system: Bacillus subtilis; assay: Antibacterial activity against Bacillus subtilis ATCC 21216 after 18 to 24 hrs by CLSI two fold serial dilution method; format: functional
[9] = Oral bioavailability in ICR mouse at 10.4 to 83.2 mg/kg after 60 mins by HPLC method; format: ADME, organism-based; conditions: in vivo
[10] = test system: Staphylococcus aureus; assay: Antibacterial activity against methicillin-resistant Staphylococcus aureus N315 after 18 to 24 hrs by CLSI two fold serial dilution method; format: functional
[11] = test system: Escherichia coli; assay: Antibacterial activity against drug-resistant Escherichia coli after 18 to 24 hrs by CLSI two fold serial dilution method; format: functional
[12] = test system: Escherichia coli; assay: Antibacterial activity against Escherichia coli DH52 after 18 to 24 hrs by CLSI two fold serial dilution method; format: functional
[13] = test system: Enterococcus faecalis; assay: Antibacterial activity against drug-resistant Enterococcus faecalis after 18 to 24 hrs by CLSI two fold serial dilution method; format: functional
[14] = test system: Saccharomyces cerevisiae; assay: Antifungal activity against Saccharomyces cerevisiae ATCC 9763 by CLSI two fold serial dilution method; format: functional
[15] = test system: Micrococcus luteus; assay: Potency index, ratio of berberine MIC to compound MIC for antibacterial activity against Micrococcus luteus ATCC 4698; format: functional
[16] = test system: Pichia norvegensis; assay: Antifungal activity against Candida mycoderma ATCC 96918 by CLSI two fold serial dilution method; format: functional
[17] = test system: Candida parapsilosis; assay: Antifungal activity against Candida parapsilosis ATCC 22019 by CLSI two fold serial dilution method; format: functional; conditions: Lodderomyces parapsilosis
[18] = test system: Cyberlindnera jadinii; assay: Antifungal activity against Candida utilis ATCC 9950 by CLSI two fold serial dilution method; format: functional; conditions: Williopsis jadinii
[19] = test system: Aspergillus flavus; assay: Antifungal activity against Aspergillus flavus ATCC 204304 by CLSI two fold serial dilution method; format: functional
[20] = test system: Candida albicans; assay: Antifungal activity against Candida albicans ATCC 76615 by CLSI two fold serial dilution method; format: functional

SMILES: COc1ccc2cc3[n+](cc2c1OC)CCc1cc2c(cc1-3)OCO2 [BERBERINE]
- MIC [1]: 1380 µM
- MIC [2]: 690 µM
- MIC [3]: 1380 µM
- MIC [4]: 1380 µM
- solubility at 3 h [5]: 86 µg/mL
- MIC [6]: 340 µM
- MIC [7]: 690 to 1380 µM
- MIC [8]: 690 to 1380 µM
- bioavailability [9]: < 1%
- MIC [10]: 1380 µM
- MIC [11]: 1380 µM
- MIC [12]: 690 to 1380 µM
- MIC [13]: 1380 µM

SMILES: COc1cc(/C=N/Nc2nccs2)c2c(c1OCc1ccc(F)cc1)CN1CCc3cc4c(cc3C1C2)OCO4 (stereo unspecified)
- MIC [2]: 230 µM (≈ 128 µg/mL)
- MIC [14]: 460 µM (≈ 257 µg/mL)
- Ratio [15]: 12
- solubility at 3 h [5]: 374 to 3190 µg/mL (≈ 0.669 to 5.71 mM)
- MIC [16]: 120 µM (≈ 67 µg/mL)
- MIC [6]: 110 µM (≈ 61.4 µg/mL)
- MIC [7]: 60 µM (≈ 33.5 µg/mL)
- MIC [8]: 230 µM (≈ 128 µg/mL)
- MIC [17]: 30 µM (≈ 16.8 µg/mL)
- MIC [18]: 230 µM (≈ 128 µg/mL)
- MIC [19]: 460 µM (≈ 257 µg/mL)
- MIC [20]: 230 µM (≈ 128 µg/mL)
- MIC [12]: 460 µM (≈ 257 µg/mL)
